SMILES strings stand for the structures.

Assay [1] concerns Mus musculus. Nature of the assay: Percentage efficacy to normalize the blood glucose levels to that of normal mouse in ob/ob mouse after 3 days and 4 hours of 100 mg/kg dose administration. The class given is functional. In short, it runs like this:
(§1)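 Adult male C57BL ob/ob mice, n = 6/group, matched on day-0 blood glucose; non-diabetic animals (<150 mg/dL basal) excluded. Oral dosing each morning days 1-3 in 0.5% CMC with 0.2% Tween-80. Tail-nick blood glucose by YSI analyzer. % efficacy = {1 − ([glc]cpd − 100)/([glc]veh − 100)} × 100. Significance by t-test vs vehicle, p < 0.05.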

In assay [2] the test system is Mus musculus. Nature of the assay: Percentage efficacy to normalize the blood glucose levels to that of normal mouse in ob/ob mouse after 3 days and 8 hours of 100 mg/kg dose administration. The format is functional. In short, it runs like this: as §1
Assay [3] relates to Mus musculus. The assay can be described thus: Percentage efficacy to normalize the blood glucose levels to that of normal mouse in ob/ob mouse after 3 days and 8 hours of 300 mg/kg dose administration; Nonsignificant. The class given is functional, organism-based. Details: dose 300 mg/kg. In short, it runs like this: as §1
The subject of assay [4] is Mus musculus. The assay can be described thus: Percentage efficacy to normalize the blood glucose levels to that of normal mouse in ob/ob mouse after 3 days and 4 hours of 300 mg/kg dose administration; Nonsignificant. The class given is functional, organism-based. Details: dose 300 mg/kg. The procedure, abridged:
as §1

Assay [5] deals with Mus musculus. The assay can be described thus: Percentage efficacy to normalize the blood glucose levels to that of normal mouse in ob/ob mouse after 3 days and 8 hours of 100 mg/kg dose administration; Nonsignificant. The class given is functional, organism-based. On the set-up: dose 100 mg/kg. The procedure, abridged:
as §1

Assay [6] deals with Mus musculus. The assay can be described thus: Percentage efficacy to normalize the blood glucose levels to that of normal mouse in ob/ob mouse after 3 days and 4 hours of 100 mg/kg dose administration; Nonsignificant. The format is functional, organism-based. On the set-up: dose 100 mg/kg. In short, it runs like this:
as §1

Assay [7] has as its system Mus musculus. The assay can be described thus: Percentage efficacy to normalize the blood glucose levels to that of normal mouse in ob/ob mouse after 3 days and 4 hours of 300 mg/kg dose administration. The format is functional. The procedure, abridged: as §1
In assay [8] the test system is Mus musculus. The assay can be described thus: Percentage efficacy to normalize the blood glucose levels to that of normal mouse in ob/ob mouse after 3 days and 8 hours of 300 mg/kg dose administration. The format is functional. In short, it runs like this: as §1

Take `CN(C)C(=O)Cc1cn(-c2cccc(C(F)(F)F)c2)nc1-c1ccc2c(ccc3ccccc32)c1`: the Efficacy in assay [1] turned out to be 90%; in assay [2], 71%.

For the compound `Cc1cc(C)cc(-n2cc(CC(=O)N(C)C)c(-c3ccc(Cl)c(Cl)c3)n2)c1`, the Efficacy entry in assay [3] and in assay [4] was “Not significant” in each case.

For the compound `CCOC(=O)Cc1cn(-c2cccc(C(F)(F)F)c2)nc1-c1ccc(Cl)c(Cl)c1`, the Efficacy result in assay [3] and in assay [4] was “Not significant” each time.

As to `CN(C)C(=O)Cc1cn(-c2cccc(C(F)(F)F)c2)nc1-c1ccc(C(C)(C)C)cc1`, the Efficacy result in assay [5] and in assay [6] was “Not significant” in each case.

As to `CN(C)C(=O)Cc1cn(-c2cccc(C(F)(F)F)c2)nc1-c1ccc2c(c1)C(C)(C)c1ccccc1-2`, the Efficacy is listed as 67% in assay [1] and 83% in assay [2].

For `CN(C)C(=O)Cc1cn(-c2cccc(C(F)(F)F)c2)nc1-c1ccc(-c2ccc(-c3ccccc3)cc2)cc1`, the Efficacy entry in assay [5] and in assay [6] was “Not significant” each time.

`CN(C)C(=O)Cc1cn(-c2cc(Cl)cc(Cl)c2)nc1-c1ccc(Cl)c(Cl)c1`: the Efficacy entry in assay [3] is “Not significant”; in assay [7] it was 52%.

Turning to `CN(C)C(=O)Cc1cn(-c2cccc(C(F)(F)F)c2)nc1-c1ccc2c(c1)CCc1ccccc1-2`, the figures for the Efficacy in assay [1] and in assay [2] were 87% and 111%, respectively.

`CN(C)C(=O)Cc1cn(-c2cccc(C(F)(F)F)c2)nc1-c1ccc2oc3ccccc3c2c1`: the Efficacy entry in assay [5] and in assay [6] was “Not significant” in each case.

Turning to `CN(C)C(=O)Cc1cn(-c2cccc([N+](=O)[O-])c2)nc1-c1ccc(Cl)c(Cl)c1`, the Efficacy in assay [1] is -72%; in assay [2], -88%.

Turning to `O=C(Cc1cn(-c2cccc(C(F)(F)F)c2)nc1-c1ccc(Cl)c(Cl)c1)N1CCCCC1`, the Efficacy result in assay [3] and in assay [4] was “Not significant” throughout.

On to `CC(=O)OC1c2ccccc2-c2ccc(-c3nn(-c4cccc(C(F)(F)F)c4)cc3CC(=O)N(C)C)cc21` (stereo not given), for which the Efficacy in assay [1] worked out at 95%; in assay [2], 108%.

With `O=C(Cc1cn(-c2cccc(C(F)(F)F)c2)nc1-c1ccc(Cl)c(Cl)c1)N1CCOCC1`, the Efficacy entry in assay [3] and in assay [4] was “Not significant” in each case.

For `CN1CCN(C(=O)Cc2cn(-c3cccc(C(F)(F)F)c3)nc2-c2ccc(Cl)c(Cl)c2)CC1`, the Efficacy entry in assay [3] is “Not significant”; in assay [7], 54%.

Consider `CN(C)C(=O)Cc1cn(-c2ccc(Cl)cc2)nc1-c1ccc(Cl)c(Cl)c1`, for which the Efficacy is 52% in assay [8] and 47% in assay [7].

Consider `O=C(Cc1cn(-c2cccc(F)c2)nc1-c1ccc(Cl)c(Cl)c1)N1CCCC1`, for which the Efficacy in assay [8] was determined as 75%; in assay [7], 74%.

Turning to `CN(C)C(=O)Cc1cn(-c2cccc(C(F)(F)F)c2)nc1-c1ccccc1-c1ccccc1`, the Efficacy entry in assay [5] and in assay [6] was “Not significant” in each case.

As for `CN(C)C(=O)Cc1cn(-c2cccc(C(F)(F)F)c2)nc1-c1cc2ccccc2c2ccccc12`, the Efficacy entry in assay [5] and in assay [6] was “Not significant” each time.

As for `CONC(=O)Cc1cn(-c2cccc(C(F)(F)F)c2)nc1-c1ccc(Cl)c(Cl)c1`, the Efficacy in assay [8] is listed as 35%; in assay [7] it was 48%.

As to `CN(C)C(=O)Cc1cn(-c2cccc(C(F)(F)F)c2)nc1-c1ccc2c(c1)C(C)(O)c1ccccc1-2` (stereo not given), the Efficacy in assay [1] is 73%; in assay [2], 64%.

Turning to `CCN(CC)C(=O)Cc1cn(-c2cccc(C(F)(F)F)c2)nc1-c1ccc(Cl)c(Cl)c1`, the Efficacy in assay [8] is 50%; in assay [7], 45%.

As to `CN(C)C(=O)Cc1cn(-c2cccc(C(F)(F)F)c2)nc1-c1ccccc1`, the figures for the Efficacy in assay [8] and in assay [7] were 36% and 71%, respectively.

Take `CN(C)C(=O)Cc1cn(-c2cccc(C(F)(F)F)c2)nc1-c1ccc(Cc2ccccc2)cc1`: the Efficacy entry in assay [5] and in assay [6] was “Not significant” throughout.

On to `CN(C)C(=O)Cc1cn(-c2cc(C(F)(F)F)cc(C(F)(F)F)c2)nc1-c1ccc(Cl)c(Cl)c1`, for which the Efficacy result in assay [3] and in assay [4] was “Not significant” throughout.

`O=C(Cc1cn(-c2cccc(C(F)(F)F)c2)nc1-c1ccc(Cl)c(Cl)c1)Nc1ccccc1`: the Efficacy entry in assay [3] and in assay [4] was “Not significant” throughout.

Turning to `CN(C)C(=O)Cc1cn(-c2cccc(C(F)(F)F)c2)nc1-c1ccc(-c2ccc(F)cc2)cc1`, the results for the Efficacy entry in assay [6] and in assay [2] were “Not significant” and 81%, respectively.

For `CN(C)C(=O)Cc1cn(-c2cccc(C(F)(F)F)c2)nc1-c1ccc2c(c1)Cc1ccccc1C2`, the Efficacy in assay [1] is 79%; in assay [2], 70%.

Regarding `CN(C)C(=O)Cc1cn(-c2cccc(C(F)(F)F)c2)nc1-c1ccc(Oc2ccccc2)cc1`, the Efficacy entry in assay [5] and in assay [6] was “Not significant” each time.

`O=C(O)Cc1cn(-c2cccc(C(F)(F)F)c2)nc1-c1ccc(Cl)c(Cl)c1`: the Efficacy entry in assay [3] and in assay [4] was “Not significant” in each case.

As for `CN(C)C(=O)Cc1cn(-c2ccc(Cl)c(Cl)c2)nc1-c1ccc(Cl)c(Cl)c1`, the Efficacy was determined as 53% in assay [8] and 34% in assay [7].

Consider `CN(C(=O)Cc1cn(-c2cccc(C(F)(F)F)c2)nc1-c1ccc(Cl)c(Cl)c1)c1ccccc1`, for which the Efficacy result is “Not significant” in assay [3] and 57% in assay [7].

On to `COc1ccc(-c2nn(-c3cccc(C(F)(F)F)c3)cc2CC(=O)N(C)C)cc1OC`, for which the figures for the Efficacy result in assay [6] and in assay [2] were “Not significant” and 85%, respectively.

For the compound `CN(C)C(=O)Cc1cn(-c2cccc(C(F)(F)F)c2)nc1-c1ccc(Cl)cc1`, the results for the Efficacy in assay [8] and in assay [4] were 78% and “Not significant”, respectively.

Take `CN(C)C(=O)Cc1cn(-c2cccc(C(F)(F)F)c2)nc1-c1ccc(Cl)c(Cl)c1`: the results for the Efficacy in assay [8] and in assay [4] were 63% and “Not significant”, respectively.

On to `CN(C)C(=O)Cc1cn(-c2cccc(C(F)(F)F)c2)nc1-c1ccc2c(c1)C(=O)c1ccccc1-2`, for which the Efficacy in assay [1] came to 107%; in assay [2] it was 78%.

Turning to `Cc1ccc(-c2nn(-c3cccc(C(F)(F)F)c3)cc2CC(=O)N(C)C)cc1`, the Efficacy in assay [8] was determined as 36%; in assay [7], 58%.

`CN(C)C(=O)Cc1cn(-c2cccc(C(F)(F)F)c2)nc1-c1ccc2ccccc2c1`: the Efficacy entry in assay [5] and in assay [6] was “Not significant” each time.

For the compound `CN(C)C(=O)Cc1cn(-c2ccc(F)cc2)nc1-c1ccc(Cl)c(Cl)c1`, the Efficacy is on record as 39% in assay [8] and 84% in assay [7].

With `O=C(Cc1cn(-c2cccc(C(F)(F)F)c2)nc1-c1ccc(Cl)c(Cl)c1)NO`, the Efficacy entry in assay [3] and in assay [4] was “Not significant” throughout.

As for `O=C(Cc1cn(-c2cccc(C(F)(F)F)c2)nc1-c1ccc(Cl)c(Cl)c1)N1CCCC1`, the Efficacy in assay [8] was 76%; in assay [7] it was 72%.

For the compound `CN(C)C(=O)Cc1cn(-c2ccc(C(F)(F)F)cc2)nc1-c1ccc(Cl)c(Cl)c1`, the values for the Efficacy in assay [8] and in assay [7] were 37% and 45%, respectively.

Regarding `CN(C)C(=O)Cc1cn(-c2cccc(C(F)(F)F)c2)nc1-c1ccc2sc3ccccc3c2c1`, the values for the Efficacy result in assay [5] and in assay [1] were “Not significant” and 59%, respectively.

In the case of `COc1ccc(-n2cc(CC(=O)N(C)C)c(-c3ccc(Cl)c(Cl)c3)n2)cc1`, the Efficacy in assay [8] worked out at 35%; in assay [7] it was 39%.

With `CN(C)C(=O)Cc1cn(-c2cccc(C(F)(F)F)c2)nc1-c1cccc2ccccc12`, the Efficacy entry in assay [5] and in assay [6] was “Not significant” throughout.

On to `CN(C)C(=O)Cc1cn(-c2cccc(C(F)(F)F)c2)nc1-c1cccc(-c2ccccc2)c1`, for which the Efficacy entry in assay [5] and in assay [6] was “Not significant” in each case.

Take `CN(C)C(=O)Cc1cn(-c2cccc(C(F)(F)F)c2)nc1-c1ccc2c(c1)Cc1ccccc1O2`: the values for the Efficacy in assay [1] and in assay [2] were 65% and 96%, respectively.

For `O=C(Cc1cn(-c2cccc(C(F)(F)F)c2)nc1-c1ccc(Cl)c(Cl)c1)N(Cc1ccccc1)Cc1ccccc1`, the Efficacy in assay [1] was determined as 52%; in assay [2], 49%.

As to `Cc1cccc(-n2cc(CC(=O)N(C)C)c(-c3ccc(Cl)c(Cl)c3)n2)c1`, the Efficacy entry in assay [5] and in assay [6] was “Not significant” in each case.

As for `O=C(Cc1cn(-c2cccc(C(F)(F)F)c2)nc1-c1ccc(Cl)c(Cl)c1)N1CCN(c2ccccc2)CC1`, the Efficacy result in assay [6] is “Not significant”; in assay [2], 42%.

As to `CN(C)C(=O)Cc1cn(-c2ccc(C(C)(C)C)cc2)nc1-c1ccc(Cl)c(Cl)c1`, the Efficacy entry in assay [5] and in assay [6] was “Not significant” throughout.

Source of the values: ChEMBL document CHEMBL1134551, “The effect of 1,3-diaryl-[1H]-pyrazole-4-acetamides on glucose utilization in ob/ob mice” (2001).
